Assay outcomes deposited in PubChem BioAssay by Broad Institute.
Compounds with a hit are over-represented: about 0.98% of the library has one in this group of screens.
PGC1a acetyl inh – inhibitors of PGC1a acetylation signal, primary screen, cell-based, U2OS, AlphaScreen, inhibitor mode; AlphaScreen anti-acetyl-lysine; with virally co-expressed GCN5 acetyltransferase; inhibition, % at 15.6 µM; hit rate 0.17% among 350,000;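 active means every replicate shows inhibition of at least 40%; inconclusive means mean inhibition at least 40% but some replicate below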
Statin myotox sup – suppressors of statin myotoxicity in C2C12 myotubes, primary screen, cell-based, single point, plate reader; rescue of ATP level, % at 7.49 µM; C2C12 myotubes + simvastatin, ATP luminescence, 48 h; scaled: DMSO 0, geranylgeraniol control 100; AID 602340, 2012; hit rate 0.78% among 330,000;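 active means mean ATP rescue above about 67%, or every replicate alone reaching that limit, limit read from the data, passing the limit was not always enough; inconclusive means no clear call, values can overlap the other calls; inactive means mean under the limit and some replicate under it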;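 further: myotubes were challenged with 10 µM simvastatin during compound exposure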
S100A4 MyoIIA – inhibitors of S100A4-myosin IIA peptide binding, primary screen, biochemical, fluorescence polarization, TAMRA-MyoIIA peptide; hit rate 0.14% among 360,000; inhibition, % at 10.7 µM; Protein S100-A4 (Homo sapiens), P26447; AID 652163, 2013;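 active means mean inhibition of at least 70% across replicates, with every replicate also reaching that level; inconclusive means mean inhibition reaches 70% but some replicates fall short; inactive means mean inhibition below 70%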
Target sequence (P26447 whole entry, looked up): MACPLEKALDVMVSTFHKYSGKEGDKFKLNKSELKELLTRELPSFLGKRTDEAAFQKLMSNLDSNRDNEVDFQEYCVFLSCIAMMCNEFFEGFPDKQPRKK
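Test system: S100A4 monomer protein. Medium: HEPES buffer with Ca2+, pH 7.2. Reagent: fluorescent myosin IIA peptide, 5 nM. Compound dosing: single-point compound testing. Timing: 5 min between mix addition and reading. Benchmarks: DMSO neutral and TFP positive wells.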
ERAP1 HTS inh – human ERAP1 aminopeptidase inhibitors, primary screen, biochemical, single point, plate reader | Endoplasmic reticulum aminopeptidase 1 (Homo sapiens), Q9NZ08 | recombinant ERAP1, Leu-AMC fluorescence, 60 min | inhibition, % at 10.7 µM | hit rate 0.15% among 340,000;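 active means mean replicate inhibition of at least 30%, or all replicates individually reaching that 30% level; inactive means mean below 30% and not every replicate reaching it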
Rtt109 Vps75 – inhibitors of C. albicans Rtt109/Vps75 HAT, primary screen, biochemical, ThioGlo CoA-SH fluorescence, plate reader. Histone acetyltransferase RTT109 (Candida albicans (strain SC5314 / ATCC MYA-2876)), …. purified Rtt109/Vps75, 4 h. inhibition, % at 34.9 µM. hit rate 0.16% among 330,000;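 active means inhibition of at least 50% in every replicate; inconclusive means best replicate reaches 50% inhibition but some replicates fall short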
Target sequence (Q5AAJ8 whole entry, looked up): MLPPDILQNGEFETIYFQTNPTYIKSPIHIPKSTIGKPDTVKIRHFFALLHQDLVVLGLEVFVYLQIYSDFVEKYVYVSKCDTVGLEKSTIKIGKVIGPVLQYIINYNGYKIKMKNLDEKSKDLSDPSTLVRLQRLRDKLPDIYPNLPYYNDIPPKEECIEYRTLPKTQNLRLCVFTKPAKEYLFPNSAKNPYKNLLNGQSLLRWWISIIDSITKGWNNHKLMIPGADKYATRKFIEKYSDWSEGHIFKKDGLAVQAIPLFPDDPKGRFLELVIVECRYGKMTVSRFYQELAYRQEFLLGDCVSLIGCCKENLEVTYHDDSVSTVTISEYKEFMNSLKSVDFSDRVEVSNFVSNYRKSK
Hits are given with their value; – = inactive; ? = inconclusive; · = not tested or not shown.

SMILES	PGC1a acetyl inh	Statin myotox sup	S100A4 MyoIIA	ERAP1 HTS inh	Rtt109 Vps75
O=C([C@H]1[C@H](CO)[C@H]2Cn3c(cccc3=O)[C@@H]1N2CC1CCCC1)N1CCOCC1	–	·	–	–	·
O=C(Nc1ncccn1)c1cc([N+](=O)[O-])cc([N+](=O)[O-])c1	·	·	·	·	–
CCOC(=O)c1c(NC(=O)/C=C/C(=O)O)sc(C)c1-c1ccc(C(C)(C)C)cc1	47	·	–	–	–
CCC(=O)N1CC2(CCN(C(C)=O)CC2)c2c([nH]c3cc(OC)ccc23)[C@@H]1CO	·	·	–	–	·
Cc1ccc(S(=O)(=O)N(C)C[C@@H]2Oc3ccc(NC(=O)c4ccncc4)cc3CC(=O)N([C@@H](C)CO)C[C@@H]2C)cc1	–	–	–	–	·
CO[C@H]1CN(C)C(=O)c2ccc(NS(=O)(=O)c3ccccc3)cc2OC[C@H](C)N(Cc2cccnc2)C[C@@H]1C	–	–	79.4	–	·
Cc1c(Cl)cccc1NC(=O)CNC(=O)Cc1n[nH]c(=O)c2ccccc12	–	110.1	–	–	–
N#C[C@@H]1[C@H](c2ccc(C3=CCCCC3)cc2)[C@H](CO)N1C(=O)c1ccccn1	–	–	–	–	·
Cc1cccc2cc(COC(=O)c3cccnc3)c(=O)[nH]c12	–	101.7	·	·	–
C[C@H]1CN([C@@H](C)CO)C(=O)c2cccc(NS(=O)(=O)c3cccs3)c2O[C@@H]1CN(C)C(=O)Nc1ccc(C(F)(F)F)cc1	–	86.2	–	–	·
CC(Cc1ccccc1)NC(=O)C1CCCNC1=O (stereo not drawn)	–	–	–	–	–
COc1ccc(S(=O)(=O)Nc2ccc3c(c2)C(=O)N([C@H](C)CO)C[C@H](C)[C@H](CN(C)S(=O)(=O)c2ccc(F)cc2)OCCCC[C@@H](C)O3)cc1	–	?	–	–	·
COc1ccc(NC(=O)Nc2ccc3c(c2)C(=O)N([C@H](C)CO)C[C@@H](C)[C@@H](CN(C)Cc2ccc(C(F)(F)F)cc2)OCCCC[C@H](C)O3)cc1	–	158	–	–	·
COc1ccc(S(=O)(=O)Nc2ccc3c(c2)C(=O)N([C@H](C)CO)C[C@@H](C)[C@H](CN(C)S(=O)(=O)c2ccc(F)cc2)OCCCC[C@H](C)O3)cc1	–	159	–	–	·
COc1ccc(CN(C)C[C@H]2Oc3ccc(NS(=O)(=O)c4cn(C)cn4)cc3CC(=O)N([C@@H](C)CO)C[C@@H]2C)cc1	–	–	–	–	·
Cc1ccc(S(=O)(=O)N[C@H]2CC[C@H](CC(=O)N3CCN(c4ccccc4)CC3)O[C@@H]2CO)cc1	–	–	–	–	·
CCCCCNC(=O)C1CC=CCC1C(=O)O (stereo not drawn)	–	124.8	·	·	?
O=C1c2ccccc2C(=O)N1Cc1nc2ccccc2c(=O)n1CCCn1ccnc1	–	·	·	·	–
C[C@@H]1CN([C@H](C)CO)C(=O)Cc2cc(NC(=O)C3CCCCC3)ccc2O[C@H]1CN(C)Cc1ccc(-c2ccccc2)cc1	–	99	–	–	·
NS(=O)(=O)c1ccc(CCNCC(=O)NC2CC2)cc1	–	–	–	–	–
COc1ccc(Cl)cc1-c1cc(C(=O)N[C@H](C)c2ccccc2)[nH]n1	–	–	141.5	–	·
Cc1cc(C)cc(N2CC(c3nc4ccccc4n3C)CC2=O)c1 (stereo not drawn)	–	–	–	102.6	–
C[C@H]1CN([C@@H](C)CO)C(=O)c2cccc(NC(=O)Nc3cccc4ccccc34)c2O[C@@H]1CN(C)C(=O)Nc1ccc2c(c1)OCO2	–	·	–	–	·
CCn1c2ccccc2c2cc(/C=N/n3cnnc3)ccc21	–	–	·	·	–
COc1ccccc1NC(=O)N1CC(=O)N2[C@H](CO)[C@H](c3ccc(-c4ccc(F)cc4)cc3)[C@@H]2C1	–	·	110	–	·
SMILES	PGC1a acetyl inh	Statin myotox sup	S100A4 MyoIIA	ERAP1 HTS inh	Rtt109 Vps75
CC[n+]1c(C)n(C)c2cc(S(=O)(=O)N(C)C)ccc21	–	·	–	51	–
CCOC(=O)C1(C)NC(c2ccc(N(C)C)cc2)C2C(=O)N(c3ccc(OC)cc3)C(=O)C21 (stereo not drawn)	–	115.5	·	·	–
C[n+]1cccc(CNC(=O)/C=N/O)c1	?	112.2	·	·	–
CCOC(=O)N1CCN(C(=O)Cc2cccs2)CC1	–	·	·	·	–
CC(C)CC(NC(=O)C1CCC(C)CC1)C(=O)NCc1cccnc1 (stereo not drawn)	–	–	·	·	–
COc1ccc2c3c([nH]c2c1)[C@H](CO)N(C(C)=O)CC31CN(C(=O)Nc2ccccc2F)C1	–	·	·	·	·
COc1ccccc1CCC(=O)Nc1ccc2c(c1)c(=O)n(C)n2C	–	–	–	38.0	·
O=C(CCCN1C(=O)/C(=C\c2cccs2)SC1=S)Nc1cccc(C(=O)O)c1	·	·	–	–	–
N#CCc1c(C#N)c(N)nc(N2CCN(S(=O)(=O)c3ccccc3)CC2)c1C#N	–	83.6	·	·	–
COCCNC(=O)c1ccc(CS(=O)(=O)c2cccc(C(F)(F)F)c2)o1	–	–	–	–	–
CC(=O)N(C)C[C@H]1Oc2ncc(-c3ccccc3F)cc2C(=O)N([C@@H](C)CO)C[C@H]1C	–	–	–	–	·
CCCCCCCCCCCCCCCC[n+]1ccc(C(N)=O)cc1	–	·	·	·	–
O=C(NC1CCC1)[C@H]1[C@H](CO)[C@H]2Cn3c(ccc(-c4cccc(F)c4)c3=O)[C@@H]1N2Cc1cocn1	·	–	–	–	·
CC(C)CC#Cc1cnc2c(c1)C(=O)N([C@H](C)CO)C[C@H](C)[C@@H](CN(C)C(=O)Cc1ccccc1)O2	–	77	–	–	·
CCn1c2ccccc2c2cc(/C=N/n3cn[nH]c3=S)ccc21	42	–	·	·	–
O=C(NCCCN1CCC(Cc2ccccc2)CC1)C1CCN(S(=O)(=O)N2CCOCC2)CC1	–	90	·	·	–
CCN(CC)c1ccc(C(=C2C=CC(=[N+](CC)CC)C=C2)c2ccc(N(CC)CC)cc2)cc1	83.4	–	–	–	–
CC(C)(CSc1ccccn1)NS(=O)(=O)c1ccccc1	·	·	·	·	–
CN1C(=O)c2cc(NC(=O)c3cccc(F)c3)ccc2OC[C@@H]2O[C@@H](CC(=O)NC3CCC3)CC[C@H]21	–	–	·	·	·
C[C@@H]1CN([C@@H](C)CO)C(=O)Cc2cc(NS(=O)(=O)c3ccc(F)cc3)ccc2O[C@H]1CN(C)S(=O)(=O)c1ccc(Cl)cc1	–	–	·	·	·
CCCC#Cc1cnc2c(c1)C(=O)N([C@H](C)CO)C[C@H](C)[C@H](CN(C)C(=O)c1ccc(F)cc1)O2	–	–	–	–	·
C[C@@H]1CN([C@H](C)CO)S(=O)(=O)c2ccc(C#CC(C)(C)O)cc2O[C@H]1CN(C)CC1CC1	–	·	–	–	·
CN1/C(=C\C=C(C#N)C#N)C(C)(C)c2ccccc21	–	–	160	–	–
